Laboratory results published in ChEMBL document CHEMBL1926635, “Identification of novel molecular scaffolds for the design of MMP-13 inhibitors: a first round of lead optimization” (Eur J Med Chem, 2012).

Assays:
Collagenase 3 = Collagenase 3 (Homo sapiens, UniProt P45452); experiment: Inhibition of human MMP13 using Mca-Lys-Pro-Leu-Gly-Leu-Dap(Dnp)-Ala-Arg-NH2 as substrate pre-incubated for 4 hrs before substrate addition measured every 15 secs for 15 mins by fluorimetry
[1] = target: 72 kDa type IV collagenase (Homo sapiens, UniProt P08253); experiment: Inhibition of human MMP2 using Mca-Lys-Pro-Leu-Gly-Leu-Dap(Dnp)-Ala-Arg-NH2 as substrate pre-incubated for 4 hrs before substrate addition measured every 15 secs for 15 mins by fluorimetry
Sequence of 72 kDa type IV collagenase (P08253 whole entry): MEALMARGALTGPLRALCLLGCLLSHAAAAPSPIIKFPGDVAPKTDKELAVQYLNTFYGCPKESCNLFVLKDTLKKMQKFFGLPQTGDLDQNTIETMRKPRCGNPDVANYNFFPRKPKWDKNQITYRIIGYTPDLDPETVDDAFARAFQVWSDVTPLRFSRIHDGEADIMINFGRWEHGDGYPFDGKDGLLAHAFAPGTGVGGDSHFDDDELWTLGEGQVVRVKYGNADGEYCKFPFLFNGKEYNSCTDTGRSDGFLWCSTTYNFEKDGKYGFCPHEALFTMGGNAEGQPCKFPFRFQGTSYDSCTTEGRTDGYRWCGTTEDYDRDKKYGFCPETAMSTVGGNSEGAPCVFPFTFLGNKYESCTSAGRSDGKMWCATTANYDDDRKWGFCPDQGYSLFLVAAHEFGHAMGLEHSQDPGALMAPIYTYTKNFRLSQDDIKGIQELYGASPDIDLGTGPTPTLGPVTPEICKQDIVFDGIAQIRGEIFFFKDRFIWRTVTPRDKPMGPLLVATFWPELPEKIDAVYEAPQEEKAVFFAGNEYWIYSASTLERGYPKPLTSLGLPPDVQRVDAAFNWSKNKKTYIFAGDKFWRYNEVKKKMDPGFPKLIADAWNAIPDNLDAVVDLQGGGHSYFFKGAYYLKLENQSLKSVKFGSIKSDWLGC
In short: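 APMA 2 mM for 1 h at 37 °C activated the proenzyme. MMP-2 at 0.56 nM final was incubated with inhibitor for 4 h at 25 °C in pH 7.5 Tris buffer with NaCl, CaCl₂, 0.05% Brij-35 and 1% DMSO. Fluorescence was read at 325/395 nm, in triplicate. Percent inhibition was taken against the uninhibited control. IC50 came from ≥5 concentrations within 10–90% inhibition, fitted to Vi/Vo = 1/(1+[I]/IC50).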

Interstitial collagenase = target: T1, Interstitial collagenase (Homo sapiens, UniProt P03956); experiment: Inhibition of human MMP1 using Mca-Lys-Pro-Leu-Gly-Leu-Dap(Dnp)-Ala-Arg-NH2 as substrate pre-incubated for 4 hrs before substrate addition measured every 15 secs for 15 mins by fluorimetry
T1 sequence (P03956 whole entry): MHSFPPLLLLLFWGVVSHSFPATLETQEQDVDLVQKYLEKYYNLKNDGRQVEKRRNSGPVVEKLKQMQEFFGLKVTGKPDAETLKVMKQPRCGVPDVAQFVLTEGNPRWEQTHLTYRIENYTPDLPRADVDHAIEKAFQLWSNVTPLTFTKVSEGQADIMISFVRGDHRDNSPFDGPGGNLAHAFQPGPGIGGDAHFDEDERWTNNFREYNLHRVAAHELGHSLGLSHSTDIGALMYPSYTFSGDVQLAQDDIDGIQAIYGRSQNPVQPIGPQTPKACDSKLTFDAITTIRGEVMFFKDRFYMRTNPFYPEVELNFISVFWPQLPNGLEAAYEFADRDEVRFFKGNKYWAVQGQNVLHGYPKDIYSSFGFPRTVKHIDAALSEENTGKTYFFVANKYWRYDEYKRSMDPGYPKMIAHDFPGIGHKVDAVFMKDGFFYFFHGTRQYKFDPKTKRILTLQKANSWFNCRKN
In short: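 Pro-MMP-1 activated with APMA 2 mM for 2 h at 37 °C. Enzyme at 2.0 nM final was pre-incubated with inhibitor for 4 h at 25 °C in Tris 50 mM pH 7.5, NaCl 150 mM, CaCl₂ 10 mM, 0.05% Brij-35 and 1% DMSO. Read-out was fluorescence at ex 325/em 395 nm, in triplicate. IC50 was fitted to Vi/Vo = 1/(1+[I]/IC50) using ≥5 concentrations giving 10–90% inhibition.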

[2] = target: Matrix metalloproteinase-14 (Homo sapiens, UniProt P50281); experiment: Inhibition of recombinant human MMP14 catalytic domain using Mca-Lys-Pro-Leu-Gly-Leu-Dap(Dnp)-Ala-Arg-NH2 as substrate pre-incubated for 4 hrs before substrate addition measured every 15 secs for 15 mins by fluorimetry
In short: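 Catalytic domain used at 1 nM final and incubated with inhibitor for 4 h at 25 °C in Tris 50 mM pH 7.5, NaCl 150 mM, CaCl₂ 10 mM, 0.05% Brij-35 and 1% DMSO. Fluorescence was read at 325/395 nm, in triplicate. Percent inhibition was taken against the no-inhibitor control. IC50 was fitted to Vi/Vo = 1/(1+[I]/IC50) from ≥5 concentrations within 10–90% inhibition.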

Stromelysin-1 = Stromelysin-1 (Homo sapiens, UniProt P08254); experiment: Inhibition of human MMP3 using Mca-Arg-Pro-Lys-Pro-Val-Glu-Nva-Trp-Arg-Lys(Dnp)-NH2 as substrate pre-incubated for 4 hrs before substrate addition measured every 15 secs for 15 mins by fluorimetry
Sequence of Stromelysin-1 (P08254 whole entry): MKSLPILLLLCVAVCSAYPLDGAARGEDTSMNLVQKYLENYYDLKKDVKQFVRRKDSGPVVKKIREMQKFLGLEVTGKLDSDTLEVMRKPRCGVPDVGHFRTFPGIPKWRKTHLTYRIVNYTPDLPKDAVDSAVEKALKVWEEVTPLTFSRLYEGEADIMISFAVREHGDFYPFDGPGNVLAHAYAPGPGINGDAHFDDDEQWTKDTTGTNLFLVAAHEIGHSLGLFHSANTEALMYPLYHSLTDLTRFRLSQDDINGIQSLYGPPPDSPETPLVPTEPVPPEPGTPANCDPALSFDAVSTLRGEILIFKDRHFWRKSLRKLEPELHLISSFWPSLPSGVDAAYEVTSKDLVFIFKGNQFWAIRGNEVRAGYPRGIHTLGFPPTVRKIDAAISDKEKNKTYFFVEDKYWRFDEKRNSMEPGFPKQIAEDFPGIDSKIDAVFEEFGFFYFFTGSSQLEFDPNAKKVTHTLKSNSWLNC
In short: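 Pro-MMP-3 was activated with trypsin for 30 min at 37 °C, then quenched with soybean trypsin inhibitor. Enzyme at 5 nM final was pre-incubated with inhibitor for 4 h at 25 °C in Tris 50 mM pH 7.5, NaCl 150 mM, CaCl₂ 10 mM, 0.05% Brij-35 and 1% DMSO. Fluorescence was read at ex 325/em 395 nm, in triplicate. IC50 was fitted to Vi/Vo = 1/(1+[I]/IC50) from ≥5 concentrations giving 10–90% inhibition.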

[3] = Dissociation constant, pKa of the compound; type: physicochemical

Row | IC50 (Collagenase 3) [µM] | IC50 [1] [µM] | IC50 (Interstitial collagenase) [µM] | IC50 [2] [µM] | IC50 (Stromelysin-1) [µM] | pKa [3] | Structure (SMILES)
1 | 177 |  |  |  |  |  | O=c1oc2ccccc2cc1-c1cn(-c2ccccc2)c(S)n1
2 |  | 67 | 400 | 51 | 110 | 3.91 | O=C(O)c1cccc(-n2cc(-c3cc4ccccc4oc3=O)[nH]c2=S)c1
3 | > 300 |  |  |  |  |  | CCOC(=O)c1cccc(-n2cc(-c3cc4ccccc4oc3=O)[nH]c2=S)c1
4 | 3.2 |  |  |  |  |  | COc1ccc2oc(=O)c(-c3cn(-c4cccc(C(=O)O)c4)c(=S)[nH]3)cc2c1
5 | 5.5 |  |  |  |  |  | O=C(O)c1cccc(-n2cc(-c3cc4cccc(O)c4oc3=O)[nH]c2=S)c1
6 | 4.9 |  |  |  |  |  | COc1cc(Cl)cc2cc(-c3cn(-c4cccc(C(=O)O)c4)c(=S)[nH]3)c(=O)oc12
7 | 4.9 |  |  |  |  |  | C=CCc1cc(OC)c2oc(=O)c(-c3cn(-c4cccc(C(=O)O)c4)c(=S)[nH]3)cc2c1

The next lines start with the molecule.

Row | Structure (SMILES) | IC50 (Collagenase 3) [µM] | IC50 [1] [µM] | IC50 (Interstitial collagenase) [µM] | IC50 [2] [µM] | IC50 (Stromelysin-1) [µM] | pKa [3]
8 | O=C(O)CCCN1C(=O)S/C(=C\C=C\c2ccccc2)C1=O | 22 | 2.7 | 93 | 21 | 110 | 3.89
9 | O=C(O)COc1ccccc1/C=C1/NC(=S)NC1=O | 67 | 61 | 114 | 55 | 77 | 3.68
10 | COc1ccc(-c2ccc(/C=C3/SC(=S)N(CC(=O)O)C3=O)o2)cc1 | 120 | 350 | 860 | 310 | 850 | 3.62
11 | COc1ccc(-c2cs/c(=N\c3ccccc3)n2/N=C/c2ccccc2)cc1OC | 140 | 120 | 360 | 150 | 230 | 
12 | CCOc1ccc(-c2ccc(S(=O)(=O)N[C@@H](C(=O)O)C3CCN(C(=O)OC(C)C)CC3)s2)cc1 |  |  |  |  |  | 2.55
